Assay results: ChEMBL document CHEMBL1125379, “Binding of phenylalkylamine derivatives at 5-HT1C and 5-HT2 serotonin receptors: evidence for a lack of selectivity” (J Med Chem, 1992)

Columns and labels:
[1] = biological target: T1, 5-hydroxytryptamine receptor 2C (Rattus norvegicus, UniProt P08909); assay: Compound was tested for binding affinity towards 5-hydroxytryptamine 1C receptor from frontal cortical regions of male Sprague-Dawley rat homogenates, using [3H]mesulergine as radioligand
T1 sequence (P08909 whole entry): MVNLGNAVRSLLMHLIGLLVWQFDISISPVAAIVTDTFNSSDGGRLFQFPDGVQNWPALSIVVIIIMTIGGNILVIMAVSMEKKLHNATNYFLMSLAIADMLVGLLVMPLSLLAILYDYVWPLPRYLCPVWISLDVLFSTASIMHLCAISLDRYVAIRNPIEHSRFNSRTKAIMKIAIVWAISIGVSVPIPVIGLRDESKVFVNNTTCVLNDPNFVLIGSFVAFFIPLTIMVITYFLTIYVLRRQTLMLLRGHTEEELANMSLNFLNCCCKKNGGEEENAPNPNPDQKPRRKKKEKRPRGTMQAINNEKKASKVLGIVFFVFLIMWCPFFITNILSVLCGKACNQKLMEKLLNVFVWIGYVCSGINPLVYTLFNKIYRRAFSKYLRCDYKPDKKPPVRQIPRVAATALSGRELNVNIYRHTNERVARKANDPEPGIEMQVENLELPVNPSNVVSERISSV
Summary of the method: (§1)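 Male Sprague–Dawley rat frontal cortex membranes were washed in Tris/EDTA/MgCl2 pH 7.4 with a 37 °C preincubation and resuspended with ascorbate and pargyline. Each tube held 10 mg wet tissue, 1 nM [3H]mesulergine and 100 nM spiperone to block 5-HT2 sites. Nonspecific binding was set with 1 μM mianserin. Tubes were incubated 15 min at 37 °C, in triplicate, then filtered. Ki = IC50/(1+D*/KD*).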

[2] = biological target: T2, Serotonin 2 (5-HT2) receptor (Rattus norvegicus, UniProt P30994+P08909+P14842); assay: Binding affinity towards 5-hydroxytryptamine 2 receptor from frontal cortical regions of male Sprague-Dawley rat homogenates, using [3H]ketanserin as radioligand
Summary of the method: (§2)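 Male Sprague–Dawley rat frontal cortex membranes were washed in 50 mM Tris, 0.5 mM EDTA, 10 mM MgCl2, pH 7.4, and resuspended with 0.1% ascorbate and 10^-6 M pargyline. Each tube held 5 mg wet tissue and 0.4 nM [3H]ketanserin. Nonspecific binding was set with 1.0 μM cinanserin. Tubes were incubated 15 min at 37 °C, in triplicate, then filtered on PEI-soaked glass fiber. Ki came from IC50 via Cheng–Prusoff, using the saturation KD.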

[3] = biological target: T1, 5-hydroxytryptamine receptor 2C; assay: Binding affinity towards 5-hydroxytryptamine 1C receptor from frontal cortical regions of male Sprague-Dawley rat homogenates, using [3H]mesulergine as radioligand; summary of the method: as §1
[4] = biological target: Serotonin 2 (5-HT2) receptor (Rattus norvegicus) (UniProt P30994+P08909+P14842); assay: 5-HT1C selectivity was defined as the ratio between Ki(5-HT2)/Ki(5-HT1C); type: protein assay
Serotonin 2 (5-HT2) receptor (Rattus norvegicus), sequence (P14842 whole entry, looked up, one chain of several): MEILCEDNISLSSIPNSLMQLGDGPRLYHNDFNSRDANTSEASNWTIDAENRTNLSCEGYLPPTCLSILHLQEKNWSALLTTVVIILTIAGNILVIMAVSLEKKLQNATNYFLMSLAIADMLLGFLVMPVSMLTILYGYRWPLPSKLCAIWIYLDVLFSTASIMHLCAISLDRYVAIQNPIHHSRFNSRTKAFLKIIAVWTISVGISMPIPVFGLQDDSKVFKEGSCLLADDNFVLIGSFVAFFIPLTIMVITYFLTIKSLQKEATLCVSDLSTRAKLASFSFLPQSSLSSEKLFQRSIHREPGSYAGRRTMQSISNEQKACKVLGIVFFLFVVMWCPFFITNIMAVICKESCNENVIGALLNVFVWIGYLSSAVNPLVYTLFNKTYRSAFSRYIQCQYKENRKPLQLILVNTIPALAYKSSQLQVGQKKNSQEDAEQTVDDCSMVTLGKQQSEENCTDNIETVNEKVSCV
Serotonin 2 (5-HT2) receptor (Rattus norvegicus), sequence (P30994 whole entry, looked up, one chain of several): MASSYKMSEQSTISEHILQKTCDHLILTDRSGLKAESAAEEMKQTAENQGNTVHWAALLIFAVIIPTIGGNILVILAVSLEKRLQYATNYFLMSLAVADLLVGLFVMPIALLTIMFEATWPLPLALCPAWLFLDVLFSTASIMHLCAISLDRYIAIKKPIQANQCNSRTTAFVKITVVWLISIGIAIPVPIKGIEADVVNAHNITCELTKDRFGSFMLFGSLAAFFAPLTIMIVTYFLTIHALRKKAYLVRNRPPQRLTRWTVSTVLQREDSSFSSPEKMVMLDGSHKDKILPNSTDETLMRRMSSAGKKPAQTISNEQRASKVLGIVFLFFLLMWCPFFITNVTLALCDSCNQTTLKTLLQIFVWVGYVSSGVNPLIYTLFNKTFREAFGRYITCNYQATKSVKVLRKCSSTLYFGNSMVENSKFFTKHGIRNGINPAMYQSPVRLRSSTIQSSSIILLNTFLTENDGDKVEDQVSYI
Summary of the method: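 Ratio of Ki values from rat frontal cortex competition assays. For 5-HT2: 0.4 nM [3H]ketanserin, with 1 μM cinanserin nonspecific. For 5-HT1C: 1 nM [3H]mesulergine plus 100 nM spiperone, with 1 μM mianserin nonspecific. Both were run 15 min at 37 °C in triplicate. Ki = IC50/(1+D*/KD*).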

[5] = biological target: T2, Serotonin 2 (5-HT2) receptor; assay: Compound was tested for binding affinity towards 5-hydroxytryptamine 2 (5-hydroxytryptamine-2) receptor from frontal cortical regions of male Sprague-Dawley rat homogenates, using [3H]-ketanserin as radioligand; summary of the method: as §2

## CC(N)Cc1ccc(OC(=O)c2ccccc2)cc1 (stereo unspecified)
[1]
  Ki: 1210 nM

## COc1cccc(Br)c1CC(C)N (stereo unspecified)
[2]
  Ki: > 10000 nM
[3]
  Ki: 1560 nM
[4]
  Selectivity: > 6

## COc1cc(C)ccc1CC(C)N (stereo unspecified)
[2]
  Ki: 1435 nM
[3]
  Ki: 610 nM
[4]
  Selectivity: 2

## CC(N)Cc1ccc(Br)cc1 (stereo unspecified)
[3]
  Ki: 1480 nM

## CCCNC(C)Cc1cc(OC)c(Br)cc1OC (stereo unspecified)
[2]
  Ki: 2460 nM
[3]
  Ki: > 10000 nM
[4]
  Selectivity: < 1

## COc1ccc(OC)c(CC(C)N)c1 (stereo unspecified)
[3]
  Ki: 1220 nM

## COc1cc(I)ccc1CC(C)N (stereo unspecified)
[2]
  Ki: 580 nM
[3]
  Ki: 130 nM
[4]
  Selectivity: 5

## CCCc1cc(OC)c(CC(C)N)cc1OC (stereo unspecified)
[3]
  Ki: 14 nM
[4]
  Selectivity: 5

## COc1cc(Br)ccc1CCN
[2]
  Ki: 1030 nM
[3]
  Ki: 220 nM
[4]
  Selectivity: 5

## COc1ccc(CC(C)N)c(OC)c1 (stereo unspecified)
[2]
  Ki: > 10000 nM
[3]
  Ki: 4480 nM
[4]
  Selectivity: > 2

## CCCc1ccc(CC(C)NC)cc1 (stereo unspecified)
[2]
  Ki: 2525 nM
[3]
  Ki: 1930 nM
[4]
  Selectivity: 1

## Cc1ccc(CC(C)N)cc1 (stereo unspecified)
[5]
  Ki: > 10000 nM
[1]
  Ki: > 10000 nM

## COc1cc(Br)ccc1CC(C)N (stereo unspecified)
[2]
  Ki: 830 nM
[3]
  Ki: 100 nM
[4]
  Selectivity: 8

## CCOc1ccc(CC(C)N)cc1 (stereo unspecified)
[2]
  Ki: > 10000 nM
[1]
  Ki: > 10000 nM

## CCOc1cc(OC)c(CC(C)N)cc1OC (stereo unspecified)
[3]
  Ki: 2300 nM
[4]
  Selectivity: 1

## CNC(C)Cc1ccc(C)cc1OC (stereo unspecified)
[3]
  Ki: 1480 nM

## COc1cc(CC(C)N)c(OC)cc1I (stereo unspecified)
[3]
  Ki: 30 nM
[4]
  Selectivity: 0.6

## CNC(C)Cc1cc(OC)c(Br)cc1OC (stereo unspecified)
[2]
  Ki: 80 nM
[3]
  Ki: 98 nM
[4]
  Selectivity: 1

## CCCc1ccc(CC(C)N)cc1 (stereo unspecified)
[5]
  Ki: 2345 nM
[1]
  Ki: 1250 nM
[4]
  Selectivity: 2

## CCCOC(=O)c1cc(OC)c(CC(C)N)cc1OC (stereo unspecified)
[3]
  Ki: > 10000 nM
[4]
  Selectivity: < 1

## COc1cc(C)ccc1CCN
[2]
  Ki: 825 nM
[3]
  Ki: 110 nM
[4]
  Selectivity: 7

## CCCCc1cc(OC)c(CC(C)N)cc1OC (stereo unspecified)
[3]
  Ki: 26 nM
[4]
  Selectivity: 2
